Compound activity from PubChem BioAssay.
Rows were chosen to be rich in hits. Some 2.1% of all compounds tested hit in one or more screens of this group.
SF-1 act: SF-1 (human) activation; Q13285; activation, % at 10 µM; CHO-K1 Gal4-SF-1 LBD luciferase reporter; % increase over DMSO SF-1-specific signal; 65,000 compounds, 1.9% hits;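 active = activation above the mean activation of all tested compounds plus 3 SD, cut at about 50% in these data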
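Test system: CHO-K1 cells co-transfected with Gal4 DBD–human SF-1 LBD, 5xGal4 luciferase reporter. Quantity: 4,000 cells per well. Compound: 10 µM only. Incubation: compound added 1 h post-seeding, 20 h exposure at 37 °C, 5% CO2. Detection: SteadyLite luciferase luminescence. Replication: one test per compound.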
Ec RNAP inh: blocks E. coli RNA polymerase transcription. P0A8V2. fluorescence transcription assay. inhibition, %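 (tested at 10 µM)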. 62,000 compounds, 0.2% hits; in the data active = inhibition above about 20%
RORa activator: activators of human nuclear receptor RORA; P35398; CHO-K1 Gal4-RORA LBD luciferase reporter, luminescence; percent increase over mock-subtracted basal signal; activation, % at 10 µM; 65,000 compounds, 1.5% hits; AID 560;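 active = activation above the mean of all tested compounds plus 3 SD, cut at about 49% in these data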
Target sequence (P35398 whole entry, looked up, the tested form may be a part): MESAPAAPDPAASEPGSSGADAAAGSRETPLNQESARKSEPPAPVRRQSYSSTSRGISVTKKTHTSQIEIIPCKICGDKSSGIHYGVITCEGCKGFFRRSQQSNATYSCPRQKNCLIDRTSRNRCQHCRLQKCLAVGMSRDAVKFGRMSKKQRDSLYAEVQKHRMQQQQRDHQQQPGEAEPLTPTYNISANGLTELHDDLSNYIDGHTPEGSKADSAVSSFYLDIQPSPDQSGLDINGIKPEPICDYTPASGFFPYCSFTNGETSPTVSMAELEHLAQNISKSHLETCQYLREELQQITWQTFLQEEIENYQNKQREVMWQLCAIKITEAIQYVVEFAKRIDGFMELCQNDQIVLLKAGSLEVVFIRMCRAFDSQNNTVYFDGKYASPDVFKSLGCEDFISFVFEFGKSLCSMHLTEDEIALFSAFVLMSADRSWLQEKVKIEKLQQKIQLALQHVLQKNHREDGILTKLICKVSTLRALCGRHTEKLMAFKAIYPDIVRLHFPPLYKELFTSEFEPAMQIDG
MT1-MMP txn act: MT1-MMP promoter transcription activation; HT1080 MT1-MMP promoter luciferase reporter, luminescence, overnight; stronger effect = higher value; activation factor at 10 µM; 86,000 compounds, 0.16% hits; AID 750;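 active = activation factor of at least 2 for MT1-MMP transcription at 10 µM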
TNAP act mid DEA: activators of human TNAP at intermediate phosphate acceptor; P05186; purified TNAP, CDP-star luminescence, 100 mM DEA, 30 min; stronger effect = higher value; scale: 0 levamisole-inhibited, 1 vehicle-only enzyme; activation factor at 20 µM; 64,000 tested, under 10 active; AID 813;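 active = activation factor of at least 2 at 20 µM, relative to controls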
Numbers stand for hits; 0 = inactive; - = not tested or not shown.

SMILES | SF-1 act | Ec RNAP inh | RORa activator | MT1-MMP txn act | TNAP act mid DEA
CCOC(=O)COC(=O)c1ccc(Oc2cc(C)nc(SC)n2)cc1 | - | - | - | 0 | -
Cc1cc(OCC(=O)N2CCCC2)cc(C)c1Cl | 0 | 0 | 0 | 0 | 0
CC(=O)c1cc2c(cc1NC(=O)CN1CCCCCCC1)OCO2 | - | - | - | 0 | -
CCCOC(=O)c1ccc(NC(=O)C2CCCO2)cc1 (stereo unspecified) | 67.9 | 0 | 0 | 0 | 0
Cn1nccc1C(=O)OCC(=O)Nc1nc(-c2ccccc2)cs1 | 50 | - | 0 | 0 | 0
COC(=O)C1=C(C)OC(N)=C(C#N)C1c1cc(OC)c(OCC(N)=O)cc1Cl (stereo unspecified) | 0 | 0 | 0 | 0 | 0
CC(C)(C)NC(=O)NC(=O)COc1ccccc1C#N | 60.1 | 0 | 0 | 0 | 0
Cc1ccc(OCc2nn3c(-c4n[nH]c5c4CCC5)nnc3s2)cc1 | 0 | 0 | 0 | 0 | 0
O=C(Nc1ccc(Cl)c(Cl)c1)N1CC=CCC1 | 55 | - | 58 | 0 | 0
COc1ccc(Nc2nc(CC(C)=O)ns2)cc1 | - | - | - | 0 | -
Cc1ccccc1-c1nnc2s/c(=C\c3ccc(N(C)C)cc3)c(=O)n12 | 0 | 0 | 0 | 0 | 0
Cc1cccn2cc(-c3ccc(F)cc3)nc12 | 0 | 0 | 0 | 0 | 0
COc1nc(-c2ccccc2)ccc1-c1noc(-c2ccco2)n1 | 55.0 | 0 | 0 | 0 | 0
CCC/C=C(\CCC)C(NC(=O)CCc1ccccc1)c1ccc(C(F)(F)F)cc1 (stereo unspecified) | - | - | - | 0 | -
Cn1c(C(=O)Nc2ccccc2)cc2sccc21 | - | - | - | 2.2 | -
COC(=O)c1ccc(C(NC(=O)OCc2ccccc2)/C(I)=C/[C@@H](C)C(=O)NCCc2c[nH]c3ccccc23)cc1 (stereo partly specified) | - | - | - | 0 | -
Cc1nn(-c2nc3ccccc3s2)c(N)c1-c1ccc(Cl)cc1 | 0 | - | 0 | 0 | -
Clc1ccc2nc(N3CCCCC3)[nH]c2c1 | 0 | 0 | 0 | 0 | 0
Cc1[nH]c(=O)[nH]c(=O)c1S(=O)(=O)N1CCCC1 | 0 | 0 | 0 | - | 0
COc1ccc(NC(=O)Cn2nnc(-c3ccccc3NC(=O)C3CC3)n2)cc1 | 0 | 0 | 0 | 0 | 0
CC(=O)Cc1nsc(Nc2ccc3c(c2)OCCO3)n1 | 67.4 | 0 | 121.8 | 0 | 0
COc1ccc(C(=O)Nc2nc(C)c(C(=O)N(C)C)s2)cc1OC | 0 | 0 | 0 | 0 | 0
Nc1ccccc1NC1=CC(=O)CC(c2ccco2)C1 (stereo unspecified) | 0 | 0 | 0 | 0 | 0
O=c1c2c(nc3cc(-c4ccccc4)[nH]n13)CCC2 | 60 | 0 | 0 | 0 | 0
Cc1cccc2cc(CN(Cc3ccccc3)C(=O)N3CCOCC3)c3nnnn3c12 | - | - | - | 0 | -
SMILES | SF-1 act | Ec RNAP inh | RORa activator | MT1-MMP txn act | TNAP act mid DEA
O=C(NCCC1=CCCCC1)c1ccc(CN2CCOCC2)cc1 | 0 | 0 | 96.0 | 0 | 0
c1ccc2nc3c(nc2c1)sc1nc2ccccc2n13 | 0 | 0 | 0 | 0 | 0
CCOC(=O)c1ccc(NC(=O)Cn2cc3c(n2)CCC(C)C3)cc1 (stereo unspecified) | 0 | 0 | 0 | 0 | 0
O=C(CSc1nnc(-c2ccccc2Cl)o1)N1CCCCC1 | 0 | 0 | 65 | 0 | 0
COc1ccc(-c2cn3ccc4ccccc4c3n2)cc1 | - | - | - | 2.5 | -
CCOc1cc(-c2nc(-c3ccccc3OC)no2)cc(OCC)c1OCC | 0 | 0 | 0 | 0 | 0
Nn1c(Nc2ccccc2)nc2ccccc21 | 0 | 0 | 50.5 | 0 | 0
O=C(CSCc1ccccc1)N1CCN(c2ccc(F)cc2)CC1 | - | 0 | - | - | 0
Cn1c(SCc2c(F)cccc2Cl)nnc1-c1cccs1 | 58.4 | 0 | 102.1 | 0 | 0
N#Cc1ccc(-c2ccco2)nc1SCC(=O)c1ccc(Cl)cc1 | 0 | 21 | 0 | 0 | 0
Cc1ccc(-n2ncc3c(NCc4ccccc4)ncnc32)cc1 | 62.5 | 0 | 60.9 | 0 | 0
COc1ccc2nc(N3CCCCC3)c(C#N)cc2c1 | 50 | 0 | 0 | 0 | 0
CCOC(=O)C1CCCN(c2ncnc3c2cnn3-c2ccc(OC)cc2)C1 (stereo unspecified) | 58.0 | 0 | 0 | 0 | 0
CCOC(=O)c1c(C)[nH]c(C(=O)Nc2ccc3c(c2)OCO3)c1C | 132.1 | 0 | 58.9 | 0 | 0
CC(=O)c1c(C)[nH]c(C(=O)OCCCCN2C(=O)c3ccccc3C2=O)c1C | 0 | 0 | 0 | 0 | 0
